The values below come from ChEMBL document CHEMBL1134284, “The biological effects of structural variation at the meta position of the aromatic rings and at the end of the alkenyl chain in the alkenyldiarylmethane series of non-nucleoside reverse transcriptase inhibitors” (J Med Chem, 2001).

Some results are limits rather than exact numbers.

Series [1] deals with CCRF-CEM. Put plainly: Antiviral activity against site directed resistant isolate HIV-1 V106A in CEM cells. The format is functional, cell-based, Homo sapiens. The method in brief: (§1)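 CEM-SS cells in RPMI 1640 with 10% heat-inactivated FBS were infected with NL4-3 molecular clones carrying site-directed RT mutations. Cytoprotection from virus-induced syncytial killing was read by MTS/phenazine ethosulfate reduction (A490) 6 days after infection. […] Triplicate, variation of mean about 10%.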

Series [2] has as its system CCRF-CEM. Put plainly: Antiviral activity against site directed resistant isolate HIV-1 Y188C in CEM cells. The format is functional, cell-based, Homo sapiens. The method in brief: as §1
Series [3] is described as follows: Antiviral activity against subtype isolate F strain in PBLs (peripheral blood lymphocytes). Format: functional, cell-based, Homo sapiens. The method in brief:
(§2)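 PBMCs isolated from hepatitis- and HIV-seronegative donors by Ficoll-Hypaque gradient and stimulated 3 days with phytohemagglutinin/IL-2. Infected with pediatric low-passage clinical isolates or NIAID subtype isolates, in RPMI 1640 with 10% FBS, 2 mM glutamine, penicillin/streptomycin. Replication read as supernatant reverse transcriptase activity. […] Run in triplicate, with AZT as positive control.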

Series [4] relates to CCRF-CEM. Put plainly: Antiviral activity against site directed wild-type enzyme isolate HIV-1 NL4-3WT in CEM cells. Format: functional, cell-based. As to conditions: Homo sapiens; call rule not given here. The method in brief: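 Wild-type NL4-3 in CEM-SS cells, measured both by MTS cytoprotection 6 days after infection and by p24 ELISA. The IC50 is the mean of the two methods' values.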
Series [5] in a line: Antiviral activity against Ba-L monocyte tropic isolate strain in monocyte. As to conditions: Homo sapiens. The format is functional. In outline:
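Monocytes isolated from hepatitis- and HIV-seronegative donors by Ficoll-Hypaque gradient, cultured 6 days into macrophages, then infected with Ba-L. Medium RPMI 1640 with 10% FBS, 2 mM glutamine, penicillin/streptomycin. Replication read as p24 antigen by ELISA 6 days postinfection. […] Run in triplicate, with AZT as positive control.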

Series [6] is described as follows: Antiviral activity against subtype isolate G strain in PBLs (peripheral blood lymphocytes). The format is functional, cell-based. As to conditions: Homo sapiens. In outline:
as §2

Series [7] in a line: Antiviral activity against subtype isolate B strain in PBLs (peripheral blood lymphocytes). Format: functional, cell-based, Homo sapiens. As to conditions: Homo sapiens. The method in brief: as §2
Series [8] in a line: Antiviral activity against subtype isolate O strain in PBLs (peripheral blood lymphocytes). The format is functional, cell-based, Homo sapiens. As to conditions: Homo sapiens. In outline:
as §2

Series [9] in a line: Antiviral activity against subtype isolate E strain in PBLs (peripheral blood lymphocytes). Format: functional, cell-based. As to conditions: Homo sapiens.
The test system of series [10] is CCRF-CEM. Put plainly: Antiviral activity against site directed resistant isolate HIV-1 K101E in CEM cells. Format: functional, cell-based, Homo sapiens.
Series [11] is described as follows: Antiviral activity against subtype isolate A strain in PBLs (peripheral blood lymphocytes). Format: functional, cell-based. As to conditions: Homo sapiens. In outline:
as §2

Series [12] is described as follows: Antiviral activity against subtype isolate D strain in PBLs (peripheral blood lymphocytes). The format is functional, cell-based. As to conditions: Homo sapiens. The method in brief: as §2
Series [13] deals with CEM-SS. In words: Concentration required for cytotoxicity against mock infected CEM-SS cells. Format: functional. As to conditions: Homo sapiens. In outline: (§3)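 CEM-SS cells kept in RPMI 1640 with 10% heat-inactivated FBS, 2 mM glutamine, penicillin/streptomycin. Microtiter assay with cytopathic HIV-1 RF, or mock infection for toxicity. Viability read by MTS/phenazine ethosulfate reduction (absorbance 490 nm) 6 days after infection. […] Triplicate.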

The test system of series [14] is CCRF-CEM. Put plainly: Antiviral activity against site directed 4X AZT resistant isolate HIV-1 in CEM cells. Format: functional, cell-based, Homo sapiens. As to conditions: Homo sapiens, CCRF-CEM.
For series [15], the system named is CCRF-CEM. Put plainly: Antiviral activity against site directed resistant isolate HIV-1 Y181C in CEM cells. Format: functional, cell-based, Homo sapiens. The method in brief: as §1
In series [16] the test system is CCRF-CEM. Put plainly: Antiviral activity against site directed resistant isolates in HIV-1 A98G CEM cells. Format: functional, cell-based, Homo sapiens. In outline: (§4)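 CEM-SS cells infected with low-cytopathicity site-directed RT-mutant NL4-3 clones (A98G, L74V, 4XAZT = D67N/K70R/T215Y/K219Q, 4XAZT/L100I). Replication was quantified by p24 ELISA rather than cytoprotection. […] Triplicate, variation of mean about 10%.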

A short description of series [17]: Antiviral activity against TEKI virus strain in PBLs (peripheral blood lymphocytes). The format is functional, cell-based. As to conditions: Homo sapiens. In outline:
as §2

Series [18] relates to CCRF-CEM. Put plainly: Antiviral activity against site directed resistant isolate HIV-1 V179D in CEM cells. The format is functional, cell-based, Homo sapiens. The method in brief:
as §1

Series [19] can be described thus: (§5) Antiviral activity against ROJO virus strain in PBLs (peripheral blood lymphocytes). The format is functional, cell-based. As to conditions: Homo sapiens. The method in brief:
as §2

The test system of series [20] is Human immunodeficiency virus type 1 (RF/HAT ISOLATE). In words: Inhibitory concentration for cytopathicity of HIV-1RF in CEM-SS cells. The format is functional, organism-based. As to conditions: Human immunodeficiency virus 1, RF. In outline:
as §3
On the technique in general: Damage to the host cells serves as the signal in cytopathic effect assays.

For series [21], the system named is CCRF-CEM. Put plainly: Antiviral activity against site directed resistant isolate HIV-1 K103N in CEM cells. The format is functional, cell-based, Homo sapiens. In outline:
as §1

The test system of series [22] is CCRF-CEM. In words: Antiviral activity against site directed resistant isolate HIV-1 L100I in CEM cells. The format is functional, cell-based, Homo sapiens. In outline:
as §1

The nature of series [23]: Antiviral activity against WEJO virus strain in PBLs (peripheral blood lymphocytes). The format is functional, cell-based. As to conditions: Homo sapiens. The method in brief: as §2
Series [24] deals with CCRF-CEM. In words: Antiviral activity against site directed 4X AZT resistant isolate HIV-1 L100I in CEM cells. The format is functional, cell-based, Homo sapiens. The method in brief: as §4
Series [25] is described as follows: (§6) Ratio of CC50/EC50 was determined. As to conditions: human, CEM-SS cells; read-out: TI. Format: cell-based. In outline:
(§7)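 HIV-1 RF–infected CEM-SS cells (RPMI 1640, 10% heat-inactivated FBS, 2 mM glutamine, penicillin/streptomycin), plus mock-infected CEM-SS in parallel. Cell killing and viability were read by MTS/phenazine ethosulfate reduction at 490 nm 6 days after infection. […] Index = CC50 ÷ EC50. Triplicate tests.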

A short description of series [26]: Antiviral activity against subtype isolate C strain in PBLs (peripheral blood lymphocytes). The format is functional, cell-based. As to conditions: Homo sapiens. In outline: as §2
In series [27] the test system is CCRF-CEM. In words: Antiviral activity against site directed resistant isolate HIV-1 L74V in CEM cells. The format is functional, cell-based, Homo sapiens. In outline: as §4
Series [28] is described as follows: Antiviral activity against SLKA virus strain in PBLs (peripheral blood lymphocytes). Format: functional, cell-based. As to conditions: Homo sapiens. The method in brief:
as §2

Series [29] can be described thus: Antiviral activity against multi drug resistant MDR 769 strain in PBLs (peripheral blood lymphocytes). Format: functional, cell-based. As to conditions: Homo sapiens. The method in brief:
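PBMC from hepatitis- and HIV-seronegative donors isolated by Ficoll-Hypaque gradient and stimulated 3 days with phytohemagglutinin/IL-2 before infection. Medium RPMI 1640 with 10% FBS, 2 mM glutamine, penicillin/streptomycin. Replication read as supernatant reverse transcriptase activity. […] Run in triplicate, SD within triplicate under 10%; AZT positive control.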

Series [30] can be described thus: as §6. As to conditions: read-out: TI. In outline: as §7
For another series, the system named is PBL. The description is as §5. Format: functional, cell-based. As to conditions: Homo sapiens. The method in brief:
as §2

For series [31], the target named is Human immunodeficiency virus type 1 reverse transcriptase (Human immunodeficiency virus 1, UniProt Q72547). Put plainly: Inhibitory activity against HIV-1 Reverse Transcriptase with rCdG as the template primer. In outline: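 Cell-free assay with purified recombinant HIV-1 RT (p66/p51 dimer). Activity measured as [32P]GTP incorporation into the poly(rC)/oligo(dG) homopolymer template/primer. IC50 is reported as inhibition of enzyme activity.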

The test system of series [32] is CEM-SS. In words: Inhibitory concentration for cytopathicity of HIV-1RF in CEM-SS cells; Not active. Format: functional, cell-based, Homo sapiens. In outline: as §3

A word on the IC50: it is the concentration that gives 50% inhibition. The CC50 is the concentration that lowers cell viability or growth by half. A lower CC50 goes with greater toxicity to the cells. A word on the EC50: it is the concentration needed to bring the measured effect to its halfway point. Low readings indicate higher potency in that assay, high ones lower potency in that assay. As to `COC(=O)CCCC=C(c1cc(Br)c(OC)c(C(=O)OC)c1)c1cc(Br)c(OC)c(C(=O)OC)c1`, the half-maximal inhibitory concentration (IC50) in the series on CCRF-CEM [1] was 9840 nM; in the series on CCRF-CEM [2], 2000 nM; in series [3], 1900 nM; with CCRF-CEM [4], 400 nM; in series [5] it was 3600 nM; in series [6] it was 300 nM. Moreover, the IC50 in series [7] worked out at 5400 nM; in series [8], 16000 nM; in [9] it was 200 nM; with CCRF-CEM [10], 594 nM; in [11], 200 nM; in series [12] it was 180 nM. In addition, the IC50 with CCRF-CEM [14] stood at 32 nM; with CCRF-CEM [15], 8300 nM; in the series on CCRF-CEM [16] it was 460 nM; in series [17] it was 900 nM; with CCRF-CEM [18] it was 1300 nM; in series [19], 540 nM. Besides, the IC50 in the series with CCRF-CEM [21] was determined as 350 nM; with CCRF-CEM [22], 84 nM; in series [23], 400 nM; in the series with CCRF-CEM [24] it was 320 nM; in series [26] it was 310 nM; in the series on CCRF-CEM [27], 284 nM. Besides, the results for the IC50 in series [28] and in series [29] were 1000 nM and 48800 nM, respectively. Moreover, the CC50 in the series with CEM-SS [13] amounted to 13000 nM. The same molecule came in with an EC50 in [20] of 1.3 nM. For the same molecule, in [25], the selectivity ratio amounted to 10000.

Regarding `CCOC(=O)CCCC=C(c1cc(Cl)c(OC)c(C(=O)OC)c1)c1cc(Cl)c(OC)c(C(=O)OC)c1`, the selectivity ratio in series [30] was 1600. Further, the half-maximal inhibitory concentration (IC50) was determined as 10300 nM with CCRF-CEM [1]; 4100 nM in the series on CCRF-CEM [2]; 300 nM in [3] (Homo sapiens); 580 nM in the series on CCRF-CEM [4]; 8900 nM in [5]; 800 nM in series [6]. Besides, the IC50 in series [7] worked out at 12500 nM; in [8], 30000 nM; in [9], 200 nM; in the series on CCRF-CEM [10], 164 nM; in series [11] it was 200 nM; in [12] it was 150 nM. The IC50 worked out at 76 nM in the series on CCRF-CEM [14]; 19100 nM in the series on CCRF-CEM [15]; 13 nM with CCRF-CEM [16]; 1000 nM in [17]; 2300 nM in the series with CCRF-CEM [18]; 390 nM with PBL. The IC50 in the series on CCRF-CEM [21] came to 270 nM; in the series with CCRF-CEM [22], 80 nM; in [23], 700 nM; in the series on CCRF-CEM [24], 370 nM; in series [26], 820 nM; in the series with CCRF-CEM [27], 885 nM. In addition, the IC50 amounted to 900 nM in series [28], 233 nM in series [31] and 45200 nM in series [29]. Further, half-maximal cytotoxicity in the series with CEM-SS [13] (CC50) was put at 16000 nM. The molecule also had an EC50 in series [20] of 10 nM.

Molecule `CN/C(S)=N/CCC=C(c1cc(Cl)c(OC)c(C(=O)OC)c1)c1cc(Cl)c(OC)c(C(=O)OC)c1` had a half-maximal cytotoxic concentration (CC50) with CEM-SS [13] of 1360 nM. For the same molecule, in the series on CEM-SS [32], the concentration for a half-maximal effect (EC50) result is recorded as “Not Active”. Further, in series [31], the IC50 is greater than 100000 nM.

Regarding `COC(=O)c1cc(C(=CCCCC(=O)N2CCCCC2)c2cc(Cl)c(OC)c(C(=O)OC)c2)cc(Cl)c1OC`, the CC50 with CEM-SS [13] was determined as 3590 nM. Also, the EC50 entry in the series on CEM-SS [32] is reported as “Not Active”. Besides, the IC50 in [31] was greater than 100000 nM.

Molecule `COC(=O)c1cc(C(=CCCNC(=O)OCC(C)C)c2cc(Cl)c(OC)c(C(=O)OC)c2)cc(Cl)c1OC` showed a CC50 in the series with CEM-SS [13] of 17200 nM. Besides, in the series on CEM-SS [32], the EC50 entry is “Not Active”. In series [31], half-maximal inhibition (IC50) required 65400 nM.
